For test [1], the system named is lymphoma. As to the kind of experiment: (§1) Percentage of cells in G2-M cell cycle phase of lymphoma cells after 24 hr treatment. It counts as functional. The note with it: Homo sapiens.
A short description of test [2]: Mean IC50 value of the compound. It counts as functional. In outline: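 Geometric mean of clonogenic soft-agar IC50 values across the tumor xenografts tested: 10 raised to the mean of log IC50 over all xenografts.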
Test [3] concerns lymphoma. As to the kind of experiment: (§2) Percentage of cells in G1 cell cycle phase of lymphoma cells after 48 hr treatment. It counts as functional. To be noted: Homo sapiens.
Test [4] concerns lymphoma. As to the kind of experiment: (§3) Percentage of cells in S cell cycle phase of lymphoma cells after 24 hr treatment. To be noted: Homo sapiens. The test is classed as functional.
Test [5] concerns lymphoma. As to the kind of experiment: (§4) Percentage of cells in G2-M cell cycle phase of lymphoma cells after 48 hr treatment. The test is classed as functional. The note with it: Homo sapiens.
The nature of test [6]: Ratio of IC50 values was calculated by IC50 cytidine incorporation/IC50 cell proliferation. It counts as functional. The essentials:
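Ratio of the [14C]cytidine-incorporation IC50 to the cell-proliferation IC50, both measured in Burkitt's lymphoma cells.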

Test [7] deals with lymphoma. As to the kind of experiment: (§5) Percentage of cells in S cell cycle phase of lymphoma cells after 48 hr treatment. It counts as functional. To be noted: Homo sapiens.
In test [8] the test system is lymphoma. As to the kind of experiment: (§6) Percentage of cells in G1 cell cycle phase of lymphoma cells after 24 hr treatment. The test is classed as functional. To be noted: Homo sapiens.
In test [9] the test system is HT-29. As to the kind of experiment: Cytotoxic activity against colon adenocarcinoma (HT-29) cell line. It counts as functional, cell-based, Homo sapiens. In outline:
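HT-29 colon adenocarcinoma cells in McCoy's 5A with 10% FCS, glutamine and penicillin/streptomycin, about 10 000 cells/well. After a 4 h preincubation, cells were exposed to compound (DMSO up to 0.5% final) for 72 h at 37 °C, 5% CO2. Readout was SRB assay. IC50 from dose-response curves; mean of at least three independent experiments run in duplicate.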

The subject of another test is CCRF-CEM. As to the kind of experiment: Cytotoxic activity against human acute lymphoblastic leukemia (CCRF-CEM) cell line. It counts as functional, cell-based.
Test [10] has as its system HT-29. As to the kind of experiment: Inhibition of cell proliferation of human colon HT-29X tumor xenograft in colony forming assay. The test is classed as functional, cell-based. (In general: In xenograft studies the graft and the host belong to different species.)
For a further test, the system named is PAXF736. As to the kind of experiment: Inhibition of cell proliferation of human pancreas PAXF736 tumor xenograft in colony forming assay. It counts as functional, cell-based.
Another test deals with MX1. As to the kind of experiment: Inhibition of cell proliferation of human breast MXI tumor xenograft in colony forming assay. The test is classed as functional, cell-based.
The test system of a further test is PAXF546. As to the kind of experiment: Inhibition of cell proliferation of human pancreas PAXF546 tumor xenograft in colony forming assay. The test is classed as functional, cell-based.
The test system of the next test is MEXF989. As to the kind of experiment: Inhibition of cell proliferation of human melanoma MEXF989 tumor xenograft in colony forming assay. It counts as functional, cell-based.
A further test deals with LXFS538. As to the kind of experiment: Inhibition of cell proliferation of human lung small cell LXFS538 tumor xenograft in colony forming assay. The test is classed as functional, cell-based.
In the next test the test system is LXFL 529. As to the kind of experiment: Inhibition of cell proliferation of human lung large cell LXFL529 tumor xenograft in colony forming assay. The test is classed as functional, cell-based.
The test system of a further test is CXF1103. As to the kind of experiment: Inhibition of cell proliferation of human colon CXF1103 tumor xenograft in colony forming assay. It counts as functional, cell-based.
A short description of test [11]: Inhibition of [14C]-cytidine incorporation into DNA in Burkitt''s lymphoma cells. The test is classed as functional, cell-based, Homo sapiens. The essentials:
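Intact exponentially growing Burkitt's lymphoma cells, (1-2)×10^6/mL, incubated with compound at 37 °C for 90 min, then 0.7 μCi [14C]cytidine added. Cells TCA-precipitated and RNase-treated in Tris-HCl pH 8 for 2 h at 37 °C, then reprecipitated with TCA. Pellet dissolved in NaOH and counted by scintillation. IC50 is the mean of two experiments run in duplicate.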

The test system of the next test is CXF280. As to the kind of experiment: Inhibition of cell proliferation of human colon CXF280 tumor xenograft in colony forming assay. It counts as functional, cell-based.
The subject of the next test is MCF7. As to the kind of experiment: Inhibition of cell proliferation of human breast MCF7X tumor xenograft in colony forming assay. It counts as functional, cell-based.
Another test relates to MEXF276L. As to the kind of experiment: Inhibition of cell proliferation of human melanoma MEXF276L tumor xenograft in colony forming assay. It counts as functional, cell-based.
Test [12] can be described thus: Inhibition of cell proliferation in Burkitt's lymphoma cells. It counts as functional, cell-based, Homo sapiens.
The test system of another test is OVXF1353 cell line. As to the kind of experiment: Inhibition of cell proliferation of human ovary OVXF1353 tumor xenograft in colony forming assay. It counts as functional, cell-based, Female gonad.
The next test deals with CXF158. As to the kind of experiment: Inhibition of cell proliferation of human colon CXF158 tumor xenograft in colony forming assay. The test is classed as functional, cell-based.
For the next test, the system named is OVXF1023 cell line. As to the kind of experiment: Inhibition of cell proliferation of human ovary OVXF1023 tumor xenograft in colony forming assay. The test is classed as functional, cell-based, Female gonad.
A further test has as its system RXF 423. As to the kind of experiment: Inhibition of cell proliferation of human renal RXF423 tumor xenograft in colony forming assay. The test is classed as functional, cell-based.
The nature of test [13]: as §1. It counts as functional, Homo sapiens.
Test [14] can be described thus: as §2. It counts as functional, Homo sapiens.
Test [15] can be described thus: as §3. It counts as functional, Homo sapiens.
Test [16] in a line: as §4. The test is classed as functional, Homo sapiens.
The nature of test [17]: as §5. It counts as functional, Homo sapiens.
A short description of test [18]: as §6. It counts as functional, Homo sapiens.

As for “N-[(1E)-1-(5-methylpyrazin-2-yl)ethylidene]-3-azabicyclo[3.2.2]nonane-3-carbohydrazonothioic acid.chloro Cu(II)complex [listing 1 of 2 here]”, the Activity with lymphoma [1] came out at 19.9%; with lymphoma [3] it was 52.7%; with lymphoma [4], 25.9%; in the test with lymphoma [5], 17.7%; in the test with lymphoma [7] it was 29.4%; with lymphoma [8] it was 53.1%. This compound also had a Mean IC50 in test [2] of 0.37 nM. In [6], the IC50 ratio is 495.
For orientation: IC50 means the midpoint of a concentration-inhibition curve. In the case of `C/C(=N\N=C(/S)N1CC2CCC(CC2)C1)c1cnccn1`, the IC50 is 11 nM in the test on HT-29 [9] (Homo sapiens, HT-29) and 11 nM with CCRF-CEM (Homo sapiens, CCRF-CEM).
Take “N-[(1E)-1-(3-methylpyrazin-2-yl)ethylidene]-3-azabicyclo[3.2.2]nonane-3-carbohydrazonothioic acid.chloro Cu(II)complex [listing 1 of 2 here]”: the IC50 is 0.85 nM with HT-29 [10]; less than 0.1 nM with PAXF736; 5 nM in the test with MX1; 0.56 nM in the test on PAXF546; 3 nM with MEXF989; 0.22 nM in the test on LXFS538. The half-maximal inhibitory concentration (IC50) with LXFL 529 is less than 0.1 nM; with CCRF-CEM (ccrf-cem), 6 nM; in the test on CXF1103, less than 0.1 nM; in test [11], 180 nM; with CXF280, less than 0.1 nM; with MCF7, 0.21 nM. The 50% inhibitory concentration (IC50) came to 36 nM in the test on MEXF276L and 6 nM in test [12].
On to “N-[(1E)-1-(6-methylpyrimidin-4-yl)ethylidene]-3-azabicyclo[3.2.2]nonane-3-carbohydrazonothioic acid.chloro Cu(II)complex [listing 1 of 2 here]”, for which the Activity in the test on lymphoma [1] amounted to 13.6%; in the test on lymphoma [3], 59.2%; in the test with lymphoma [4], 21.7%; with lymphoma [5], 11.4%; in the test on lymphoma [7], 21.5%; in the test with lymphoma [8], 64.5%. This compound showed a Mean IC50 in test [2] of 1 nM. In addition, in test [6], the IC50 ratio is 11.7.
With “N-[(1E)-1-pyrazin-2-ylethylidene]-3-azabicyclo[3.2.2]nonane-3-carbohydrazonothioic acid.chloro Cu(II)complex”, the half-inhibitory concentration (IC50) in the test with HT-29 [9] (ht-29) and with CCRF-CEM (ccrf-cem) was less than 10 nM each time.
In the case of “N-[(1E)-1-(6-methylpyridazin-3-yl)ethylidene]-3-azabicyclo[3.2.2]nonane-3-carbohydrazonothioic acid.chloro Cu(II)complex”, the IC50 in the test on HT-29 [9] (ht-29) is 870 nM; with CCRF-CEM (ccrf-cem), 130 nM.
Turning to “N-[(1E)-1-(6-methylpyrimidin-4-yl)ethylidene]-3-azabicyclo[3.2.2]nonane-3-carbohydrazonothioic acid.chloro Cu(II)complex [listing 2 of 2 here]”, the IC50 in the test on HT-29 [10] is 5 nM; in the test on OVXF1353 cell line it was 19 nM; in the test with HT-29 [9] (ht-29) it was 4 nM; with PAXF736, 15 nM; in the test with MX1 it was 14 nM; in the test with PAXF546 it was 3 nM. In addition, the half-inhibitory concentration (IC50) with MEXF989 is 0.84 nM; in the test with LXFL 529, less than 0.1 nM; in the test on CCRF-CEM (ccrf-cem) it was 10 nM; in the test with CXF1103, 0.11 nM; in [11], 210 nM; in the test with CXF280 it was 0.2 nM. Besides, the IC50 with CXF158 is 2 nM; with MCF7, 0.2 nM; with OVXF1023 cell line it was 15 nM; in the test with RXF 423, 26 nM.
In the case of “N-[(1E)-1-(3-methylpyrazin-2-yl)ethylidene]-3-azabicyclo[3.2.2]nonane-3-carbohydrazonothioic acid.chloro Cu(II)complex [listing 2 of 2 here]”, the Activity with lymphoma [1] came to 17%; in the test on lymphoma [3] it was 49.3%; in the test on lymphoma [4], 22.8%; with lymphoma [5] it was 9.81%; in the test on lymphoma [7], 29.8%; in the test with lymphoma [8], 51.9%. The compound also gave a Mean IC50 in test [2] of 0.37 nM. Further, the IC50 ratio in test [6] was 30.
Turning to “N-[(1E)-1-pyrimidin-4-ylethylidene]-3-azabicyclo[3.2.2]nonane-3-carbohydrazonothioic acid.chloro Cu(II)complex”, the 50% inhibitory concentration (IC50) in the test with HT-29 [9] (ht-29) and in the test with CCRF-CEM (ccrf-cem) was less than 10 nM in each case.
With `C/C(=N\N=C(/S)N1CC2CCC(CC2)C1)c1ccncn1`, the half-inhibitory concentration (IC50) came out at 50 nM with HT-29 [9] (Homo sapiens, HT-29) and 20 nM in the test with CCRF-CEM (Homo sapiens, CCRF-CEM).
`NC(=O)NO` [HYDROXYUREA]: the Activity in test [13] was 11.9%; in test [14], 21.27%; in test [15], 38.22%; in test [16], 19.52%; in test [17], 45.1%; in test [18], 48.2%. Also, the IC50 in test [11] came out at 37200 nM; in test [12] (Homo sapiens), 140000 nM. The IC50 ratio in test [6] was 0.26.
As for “N-[(1E)-1-(5-methylpyrazin-2-yl)ethylidene]-3-azabicyclo[3.2.2]nonane-3-carbohydrazonothioic acid.chloro Cu(II)complex [listing 2 of 2 here]”, the IC50 was 1 nM in the test with HT-29 [10]; 24 nM with OVXF1353 cell line; 4 nM with HT-29 [9] (ht-29); less than 10 nM in the test with PAXF736; 4 nM in the test with MX1; 0.2 nM with PAXF546. The IC50 was 0.7 nM in the test with MEXF989; less than 0.1 nM in the test on LXFL 529; 5 nM with CCRF-CEM (ccrf-cem); less than 0.1 nM in the test with CXF1103; 2970 nM in test [11]; less than 0.1 nM with CXF280. The half-inhibitory concentration (IC50) was 0.13 nM with CXF158; less than 0.1 nM in the test on MCF7; 14 nM in the test with MEXF276L; 10 nM in the test on OVXF1023 cell line; 4 nM with RXF 423; 6 nM in [12].
For Copper(II) Complex, the IC50 came to 1510 nM in the test on HT-29 [9] (ht-29) and 300 nM in the test on CCRF-CEM (ccrf-cem).

The values are drawn from ChEMBL document CHEMBL1134451, “Synthesis, cytotoxicity, and antitumor activity of copper(II) and iron(II) complexes of (4)N-azabicyclo[3.2.2]nonane thiosemicarbazones derived from acyl diazines” (J Med Chem, 2001).
